Assay [1] has as its target Cannabinoid receptor 1 (Rattus norvegicus, UniProt P20272). In words: Displacement of [3H]CP-55940 from rat CB1 receptor expressed in rat brain membrane by competitive binding assay. Format: cell membranes. In general terms: In a radioligand displacement assay an active substance lowers the binding of a labelled ligand.
Assay [2] deals with Cannabinoid receptor 2 (Homo sapiens, UniProt P34972). In words: Displacement of [3H]CP-55940 from human CB2 receptor expressed in HEK293 cell membrane by competitive binding assay. The assay is classed as cell membranes. The procedure, abridged: (§1)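 Competition-equilibrium binding against [3H]CP-55,940 in rat brain membranes (CB1), mouse spleen membranes (mCB2), or membranes of HEK293 cells expressing hCB2. IC50 was obtained by nonlinear regression and converted to Ki. Ki is the mean of three independent experiments, each run in duplicate.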
Sequence of Cannabinoid receptor 2 (Homo sapiens, UniProt P34972) (P34972 whole entry): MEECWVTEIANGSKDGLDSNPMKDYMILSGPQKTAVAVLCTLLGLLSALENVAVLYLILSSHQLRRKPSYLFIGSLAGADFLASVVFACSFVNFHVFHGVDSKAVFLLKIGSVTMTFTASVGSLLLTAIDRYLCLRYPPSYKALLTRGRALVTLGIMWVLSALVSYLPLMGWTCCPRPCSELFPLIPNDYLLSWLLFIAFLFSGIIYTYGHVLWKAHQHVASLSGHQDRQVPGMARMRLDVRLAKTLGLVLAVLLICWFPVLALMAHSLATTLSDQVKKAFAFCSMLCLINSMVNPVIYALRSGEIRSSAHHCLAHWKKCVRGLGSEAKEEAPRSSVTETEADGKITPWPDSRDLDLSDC

A short description of assay [3]: Selectivity ratio of Ki for human CB2 receptor to Ki for rat CB1 receptor.
The target of assay [4] is Cannabinoid receptor 2 (Mus musculus, UniProt P47936). Kind of assay: Displacement of [3H]CP-55940 from mouse CB2 receptor expressed in mouse spleen membrane by competitive binding assay. Format: cell membranes. The gist of the method: as §1
Sequence of Cannabinoid receptor 2 (Mus musculus, UniProt P47936) (P47936 whole entry): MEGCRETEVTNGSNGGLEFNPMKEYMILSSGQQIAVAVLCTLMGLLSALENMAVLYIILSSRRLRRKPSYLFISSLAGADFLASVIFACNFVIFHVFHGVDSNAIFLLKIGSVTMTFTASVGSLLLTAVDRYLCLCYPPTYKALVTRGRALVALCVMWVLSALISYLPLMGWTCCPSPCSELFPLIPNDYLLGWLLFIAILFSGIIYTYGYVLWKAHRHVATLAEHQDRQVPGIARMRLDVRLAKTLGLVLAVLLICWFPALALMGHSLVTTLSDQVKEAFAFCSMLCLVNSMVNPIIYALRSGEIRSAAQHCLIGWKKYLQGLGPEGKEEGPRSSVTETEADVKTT
Assay [5] in a line: Selectivity ratio of Ki for mouse CB2 receptor to Ki for rat CB1 receptor.
Assay [6] has as its system Rattus norvegicus. Kind of assay: Hypothermic effect in Sprague-Dawley rat assessed as decrease in core body temperature at 1 mg/kg, sc measured over 6 hrs. Format: functional. The conditions noted are these: route subcutaneous. The gist of the method:
(§2)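 Female Sprague-Dawley rats (n = 5–7/group), minimally restrained and isolated, each with a thermistor probe inserted 7 cm and taped to the tail. Two baselines were taken 15 min apart, then sc injection (20% ethanol/20% emulphor/60% saline diluted with saline, 1.0 mL/kg). Temperature was read every 30 min for 3 h, then hourly to 6 h, as change from mean baseline.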

The test system of assay [7] is Rattus norvegicus. In words: Hypothermic effect in sc dosed Sprague-Dawley rat assessed as decrease in core body temperature after 60 mins to 6 hrs. The assay is classed as functional, organism-based. The procedure, abridged:
as §2

Assay [8] has as its system Rattus norvegicus. Kind of assay: Antinociceptive activity in Sprague-Dawley rat assessed as increase in tail-flick latency period at 1 mg/kg, sc by tail-flick test. Format: functional, organism-based. Also noted: dose 1 mg/kg. The procedure, abridged:
(§3)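 Female Sprague-Dawley rats (235–350 g; n = 5–7/group), retested at least 7 days apart. Compound was dissolved in 20% ethanol/20% emulphor/60% saline, diluted with saline, and given sc at 1.0 mL/kg. Radiant-heat tail-flick latency was measured over 6 h with a 6 s cutoff. %MPE = 100 × (test − baseline)/(6 − baseline). Dose-effect curves used each rat's maximum effect.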
(In hot-plate and tail-flick tests a longer latency is read as antinociception.)

Assay [9] addresses Cannabinoid receptor 1 (Homo sapiens, UniProt P21554). In words: Agonist activity at human CB1 receptor transfected in human U2OS cells assessed as beta-arrestin2-GFP aggregation after 40 mins. The assay is classed as cell-based.
Assay [10] relates to Rattus norvegicus. In words: Hypothermic effect in Sprague-Dawley rat assessed as decrease in core body temperature at 10 mg/kg. Format: functional. The gist of the method:
as §2

For assay [11], the system named is Rattus norvegicus. Kind of assay: Antinociceptive activity in Sprague-Dawley rat assessed as increase in tail-flick latency period at 0.1 to 10 mg/kg, sc after 6 hrs by tail-flick test. The assay is classed as functional, organism-based. The gist of the method:
as §3

The subject of assay [12] is Rattus norvegicus. Kind of assay: Antinociceptive activity in Sprague-Dawley rat assessed as increase in tail-flick latency period at 0.1 to 10 mg/kg, sc after 60 to 120 mins by tail-flick test. Format: functional, organism-based. The procedure, abridged: as §3

Each structure is given as a SMILES string. pEC50, pKi: −log10 of the molar value. Calls of active or inactive are those of the source.

Sequence of Cannabinoid receptor 1 (Homo sapiens, UniProt P21554) (P21554 whole entry): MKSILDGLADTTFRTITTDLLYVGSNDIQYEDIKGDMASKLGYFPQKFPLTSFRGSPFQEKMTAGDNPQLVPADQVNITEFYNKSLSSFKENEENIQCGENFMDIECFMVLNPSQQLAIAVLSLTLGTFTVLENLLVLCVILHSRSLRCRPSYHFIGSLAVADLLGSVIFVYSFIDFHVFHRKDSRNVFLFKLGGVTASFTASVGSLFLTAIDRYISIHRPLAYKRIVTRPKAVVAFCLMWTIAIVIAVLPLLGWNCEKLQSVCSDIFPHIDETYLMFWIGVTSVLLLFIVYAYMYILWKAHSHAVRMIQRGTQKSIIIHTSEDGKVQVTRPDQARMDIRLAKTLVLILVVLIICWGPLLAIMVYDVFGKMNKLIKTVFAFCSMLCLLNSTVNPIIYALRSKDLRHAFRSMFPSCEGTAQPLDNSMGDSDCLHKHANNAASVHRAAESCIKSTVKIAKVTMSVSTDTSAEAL
Sequence of Cannabinoid receptor 1 (Rattus norvegicus, UniProt P20272) (P20272 whole entry): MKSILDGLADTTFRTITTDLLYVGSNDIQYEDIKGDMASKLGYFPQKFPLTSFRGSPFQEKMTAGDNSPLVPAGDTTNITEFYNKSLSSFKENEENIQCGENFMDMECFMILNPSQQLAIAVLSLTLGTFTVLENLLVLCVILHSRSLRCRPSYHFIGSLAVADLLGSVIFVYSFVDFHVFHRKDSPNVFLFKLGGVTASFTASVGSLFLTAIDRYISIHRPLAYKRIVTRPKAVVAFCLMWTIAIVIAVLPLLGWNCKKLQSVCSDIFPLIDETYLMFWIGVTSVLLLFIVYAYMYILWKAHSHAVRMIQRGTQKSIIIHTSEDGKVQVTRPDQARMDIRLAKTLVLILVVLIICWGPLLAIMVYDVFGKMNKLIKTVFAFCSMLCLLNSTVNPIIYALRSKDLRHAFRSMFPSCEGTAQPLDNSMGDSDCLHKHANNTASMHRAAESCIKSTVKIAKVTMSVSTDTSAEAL

The term pKi denotes the Ki on a negative log10 scale, so that one unit is a factor of ten. As to `CC1(C)Oc2cc(C34CC5CC(CC(C5)C3)C4)cc(O)c2[C@@H]2C[C@@H](CO)CC[C@H]21`, the negative-log Ki (pKi) is 7.52 in assay [1], 6.92 in assay [2] and 7.19 in assay [4]. The Ratio Ki in assay [3] stood at 4; in assay [5], 2.2.

For orientation: pEC50 means the EC50 on a negative log10 scale, so that one unit is a factor of ten. Turning to `CC1(C)Oc2cc(C34CC5CC(CC(C5)C3)C4)cc(O)c2[C@@H]2C[C@H](CO)CC[C@H]21`, the pKi in assay [1] is 8.31; in assay [2] it was 7.95; in assay [4] it was 7.92. For the same compound, in assay [6], the T was 6.4 °C. Besides, the Activity result in assay [7] is “Dose-dependent effect”. Besides, the outcome in assay [8] was Active. Also, the Ratio Ki in [3] turned out to be 2.3; in assay [5], 2.5. Also, the pEC50 in assay [9] was 7.02.

Regarding `CC1(C)Oc2cc(C34CC5CC(CC(C5)C3)C4)cc(O)c2[C@@H]2C[C@H](CCO)CC[C@H]21`, the negative-log Ki (pKi) in [1] was 8.07; in assay [2] it was 7.48; in assay [4], 7.42. In addition, the Ratio Ki in assay [3] came to 3.9; in assay [5], 4.5.

Regarding `CC1(C)Oc2cc(C34CC5CC(CC(C5)C3)C4)cc(O)c2[C@@H]2CC(=O)CC[C@H]21`, the pKi in assay [2] is 6.47; in assay [4], 6.60.

Take `Cc1ccc2c(c1)-c1c(O)cc(C34CC5CC(CC(C5)C3)C4)cc1OC2(C)C`: the values for the pKi in assay [1], in assay [2] and in assay [4] were 7.21, 7.20 and 7.37, respectively. The figures for the Ratio Ki in assay [3] and in assay [5] were 1 and 0.7, respectively.

Turning to `CC1(C)Oc2cc(C34CC5CC(CC(C5)C3)C4)cc(O)c2[C@@H]2C[C@@H](CC=O)CC[C@H]21`, the negative-log Ki (pKi) is 7.76 in [1], 8.11 in assay [2] and 8.09 in [4]. Besides, the values for the Ratio Ki in assay [3] and in [5] were 0.4 and 0.5, respectively.

As to `CC1(C)Oc2cc(C34CC5CC(CC(C5)C3)C4)cc(O)c2-c2cc(O)ccc21`, the pKi in assay [1] is 7.05; in assay [2], 6.26; in assay [4], 6.60. The Ratio Ki came out at 6.2 in [3] and 2.8 in assay [5].

As for `CC1(C)Oc2cc(C34CC5CC(CC(C5)C3)C4)cc(O)c2[C@@H]2C[C@H](CI)CC[C@H]21`, the pKi in [1] is 6.62; in assay [2] it was 6.58; in assay [4] it was 6.46. Further, the Ratio Ki in assay [3] was determined as 1.1; in assay [5], 1.4.

Consider `CC1(C)Oc2cc(C34CC5CC(CC(C5)C3)C4)cc(O)c2[C@@H]2C[C@@H](CCO)CC[C@H]21`, for which the negative-log Ki (pKi) in assay [1] is 7.39; in [2] it was 6.44; in assay [4], 7.68. The Ratio Ki in assay [3] worked out at 8.9; in [5], 0.5.

In the case of `CO/C=C\[C@@H]1CC[C@@H]2[C@@H](C1)c1c(O)cc(C34CC5CC(CC(C5)C3)C4)cc1OC2(C)C`, the values for the negative logarithm of the Ki (pKi) in [1], in assay [2] and in assay [4] were 7.51, 7.17 and 7.04, respectively. Moreover, the figures for the Ratio Ki in [3] and in assay [5] were 2.2 and 2.9, respectively.

As to `CC1(C)Oc2cc(C34CC5CC(CC(C5)C3)C4)cc(O)c2[C@@H]2C[C@H](O)CC[C@H]21`, the negative logarithm of the Ki (pKi) in assay [1] is 7.62; in [2] it was 7.39; in assay [4], 7.40.

Take `CC(C)(C)C(=O)OCC1=CC[C@@H]2[C@@H](C1)c1c(O)cc(C34CC5CC(CC(C5)C3)C4)cc1OC2(C)C`: the figures for the pKi in assay [1], in assay [2] and in assay [4] were 7.78, 7.31 and 6.90, respectively. The results for the Ratio Ki in assay [3] and in [5] were 3 and 7.6, respectively.

As for `CC1(C)Oc2cc(C34CC5CC(CC(C5)C3)C4)cc(O)c2[C@@H]2C[C@H](CC=O)CC[C@H]21`, the values for the pKi in [1], in assay [2] and in assay [4] were 7.88, 7.95 and 7.46, respectively. Also, the values for the Ratio Ki in [3] and in [5] were 0.8 and 2.6, respectively.

`CC1=CC[C@@H]2[C@@H](C1)c1c(O)cc(C34CC5CC(CC(C5)C3)C4)cc1OC2(C)C`: in assay [10], the result was inactive. The result in [11] and in [12] was Active. Also, the pEC50 in assay [9] is 5.82.

As to `CC1(C)Oc2cc(C34CC5CC(CC(C5)C3)C4)cc(O)c2[C@@H]2C[C@@H](O)CC[C@H]21`, the results for the pKi in assay [1], in assay [2] and in [4] were 6.83, 6.17 and 6.59, respectively.

On to `CC1(C)Oc2cc(C34CC5CC(CC(C5)C3)C4)cc(O)c2-c2cc(CO)ccc21`, for which the T in [10] is 4.1 °C. Besides, the results for the negative logarithm of the Ki (pKi) in [1], in assay [2] and in assay [4] were 8.68, 7.33 and 7.49, respectively. Besides, the Ratio Ki in assay [3] amounted to 22.2; in assay [5] it was 15.4. In assay [9], the negative-log EC50 (pEC50) was 6.35.

Regarding `COc1ccc2c(c1)-c1c(O)cc(C34CC5CC(CC(C5)C3)C4)cc1OC2(C)C`, the pKi in [1] is 6.29; in assay [2], 6.47; in assay [4], 6.02. Besides, the Ratio Ki turned out to be 0.7 in assay [3] and 1.9 in assay [5].

`CC1(C)Oc2cc(C34CC5CC(CC(C5)C3)C4)cc(O)c2[C@@H]2C[C@@H](C=O)CC[C@H]21`: the pKi was 7.32 in assay [1], 8.05 in assay [2] and 7.70 in assay [4]. Also, the Ratio Ki in assay [3] was found to be 0.2; in [5] it was 0.4.

In the case of `CC1(C)Oc2cc(C34CC5CC(CC(C5)C3)C4)cc(O)c2[C@@H]2C[C@H](C=O)CC[C@H]21`, the values for the pKi in assay [1], in [2] and in [4] were 7.28, 8.26 and 7.59, respectively. Also, the Ratio Ki worked out at 0.1 in [3] and 0.5 in assay [5].

Regarding `CC1(C)Oc2cc(C34CC5CC(CC(C5)C3)C4)cc(O)c2[C@@H]2CC(CO)=CC[C@H]21`, the negative-log Ki (pKi) in [1] was 8.14; in assay [2], 7.85; in assay [4], 7.97. Also, the Ratio Ki in assay [3] came out at 1.9; in assay [5], 1.5. In assay [9], the pEC50 was 6.64.

For `CC1(C)Oc2cc(C34CC5CC(CC(C5)C3)C4)cc(O)c2[C@@H]2C[C@H](CC#N)CC[C@H]21`, the pKi in assay [1] was 7.31; in [2] it was 7.00; in assay [4], 7.06. Further, the Ratio Ki in assay [3] turned out to be 2.1; in assay [5], 1.8.
